Assay results as given in ChEMBL document CHEMBL3286367, “Synthesis of new class of spirocarbocycle derivatives by multicomponent domino reaction and their evaluation for antimicrobial, anticancer activity and molecular docking studies” (2014).
The source made the active and inactive calls. The rule behind the calls is not given here.

Experiments:
Micrococcus luteus [1] = assay: Antimicrobial activity against Micrococcus luteus MTCC 106 assessed as absence of visible growth after 48 to 72 hrs; type: functional
Staphylococcus aureus [2] = assay: Antimicrobial activity against methicillin-resistant Staphylococcus aureus assessed as absence of visible growth after 48 to 72 hrs; type: functional
Procedure, shortened: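 Broth two-fold serial dilution in 96-well plates, 1000 to 7.81 µg/mL, compound dissolved in DMSO (2%). Inoculum grown in Mueller Hinton broth 24 h at 37°C. Streptomycin positive control. 5 µl of tested broth plated on MHA; MIC is the lowest concentration inhibiting visible growth on agar.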

[3] = system: Staphylococcus epidermidis; assay: Antimicrobial activity against Staphylococcus epidermidis MTCC 3615 assessed as zone of inhibition at 1 mg/disc after 24 hrs incubation by disc diffusion assay; type: functional
Procedure, shortened: (§1)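 Inocula grown in Mueller Hinton broth for 24 h at 37 °C and swabbed onto Mueller Hinton agar. Discs carried 1 mg compound each and stood 30 min at room temperature before 24 h incubation at 37 °C. Solvent as negative control. Inhibition zones recorded in mm; experiment done twice.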

Shigella flexneri [4] = assay: Antimicrobial activity against Shigella flexneri MTCC 1457 assessed as absence of visible growth after 24 hrs
Candida albicans = assay: Antifungal activity against Candida albicans MTCC 227 assessed as zone of inhibition at 1 mg/disc after 48 hrs incubation by disc diffusion assay; type: functional
Procedure, shortened: (§2)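 Disc diffusion on Mueller Hinton agar with swabbed cultures, 1 mg compound per disc. Discs stood 30 min at room temperature for diffusion, then plates incubated 48 h at 28 °C. Solvent as negative control. Yeast pre-grown in Sabouraud dextrose broth at 28 °C for 48-72 h; filamentous fungal spores came from SDA slants grown 10 days at 28 °C. Zone diameters in mm; run twice.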

Staphylococcus aureus [5] = assay: Antimicrobial activity against methicillin-resistant Staphylococcus aureus assessed as zone of inhibition at 1 mg/disc after 24 hrs incubation by disc diffusion assay; type: functional
Procedure, shortened: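 Inoculum grown in Mueller Hinton broth 24 h at 37°C, swabbed onto Mueller Hinton agar and dried 10 min. Discs loaded at 1 mg/disc, then 30 min at room temperature for diffusion. Plates incubated 24 h at 37°C. Solvent negative control; streptomycin positive control. Zone of inhibition read in mm; experiment done twice.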

Klebsiella aerogenes [6] = assay: Antimicrobial activity against Enterobacter aerogenes MTCC 111 assessed as absence of visible growth after 48 to 72 hrs; type: functional
Micrococcus luteus [7] = assay: Antimicrobial activity against Micrococcus luteus MTCC 106 assessed as zone of inhibition at 1 mg/disc after 24 hrs incubation by disc diffusion assay; type: functional; procedure, shortened: as §1
Proteus vulgaris [8] = assay: Antimicrobial activity against Proteus vulgaris MTCC 1771 assessed as zone of inhibition at 1 mg/disc after 24 hrs incubation by disc diffusion assay; type: functional; procedure, shortened: as §1
Klebsiella pneumoniae [9] = assay: Antimicrobial activity against Klebsiella pneumonia MTCC 109 assessed as absence of visible growth after 24 hrs
Shigella flexneri [10] = assay: Antimicrobial activity against Shigella flexneri MTCC 1457 assessed as zone of inhibition at 1 mg/disc after 24 hrs incubation by disc diffusion assay; type: functional; procedure, shortened: as §1
Klebsiella pneumoniae [11] = assay: Antimicrobial activity against Klebsiella pneumonia MTCC 109 assessed as zone of inhibition at 1 mg/disc after 24 hrs incubation by disc diffusion assay; type: functional; procedure, shortened: as §1
Salmonella typhimurium [12] = assay: Antimicrobial activity against Salmonella typhimurium MTCC 1251 assessed as zone of inhibition at 1 mg/disc after 24 hrs incubation by disc diffusion assay; type: functional, Salmonella enterica subsp. enterica serovar Typhimurium; conditions: for inhibition: Salmonella enterica subsp. enterica serovar Typhimurium; procedure, shortened: as §1
Staphylococcus aureus [13] = assay: Antimicrobial activity against Staphylococcus aureus MTCC 96 assessed as absence of visible growth after 48 to 72 hrs; type: functional
Proteus vulgaris [14] = assay: Antimicrobial activity against Proteus vulgaris MTCC 1771 assessed as absence of visible growth after 48 to 72 hrs; type: functional
Salmonella typhimurium [15] = assay: Antimicrobial activity against Salmonella typhimurium MTCC 1251 assessed as absence of visible growth after 48 to 72 hrs; type: functional, Salmonella enterica subsp. enterica serovar Typhimurium; conditions: Salmonella enterica
Klebsiella aerogenes [16] = assay: Antimicrobial activity against Enterobacter aerogenes MTCC 111 assessed as zone of inhibition at 1 mg/disc after 24 hrs incubation by disc diffusion assay; type: functional; procedure, shortened: as §1
Staphylococcus aureus [17] = assay: Antimicrobial activity against Staphylococcus aureus MTCC 96 assessed as zone of inhibition at 1 mg/disc after 24 hrs incubation by disc diffusion assay; type: functional; procedure, shortened: as §1
[18] = system: Staphylococcus epidermidis; assay: Antimicrobial activity against Staphylococcus epidermidis MTCC 3615 assessed as absence of visible growth after 24 hrs
Malassezia pachydermatis = assay: Antifungal activity against Malassezia pachydermatis assessed as zone of inhibition at 1 mg/disc after 48 hrs incubation by disc diffusion assay; type: functional; procedure, shortened: as §2

| Compound | inhibition zone (IZ) [3] | inhibition zone (IZ) (Candida albicans) | inhibition zone (IZ) (Staphylococcus aureus [5]) | inhibition zone (IZ) (Micrococcus luteus [7]) | inhibition zone (IZ) (Klebsiella pneumoniae [11]) | inhibition zone (IZ) (Salmonella typhimurium [12]) | inhibition zone (IZ) (Klebsiella aerogenes [16]) | inhibition zone (IZ) (Staphylococcus aureus [17]) | inhibition (Malassezia pachydermatis) | inhibition [3] | inhibition (Candida albicans) | inhibition (Proteus vulgaris [8]) | inhibition (Shigella flexneri [10]) | inhibition (Salmonella typhimurium [12]) | inhibition (Klebsiella aerogenes [16]) | inhibition (Micrococcus luteus [7]) | further results |
| --- | --- | --- | --- | --- | --- | --- | --- | --- | --- | --- | --- | --- | --- | --- | --- | --- | --- |
| N#CC1=C(N)[C@]2(C(=O)Nc3ccccc32)[C@@H](c2ccccc2F)[C@@H]2CCCC=C12 (mixture of isomers) | 13 mm | 10 mm | 12 mm | 10 mm | 10 mm | 11 mm | 14 mm | 17 mm | inactive | – | – | – | – | – | – | – | MIC (Micrococcus luteus [1]): 250 µg/mL; MIC (Staphylococcus aureus [2]): 250 µg/mL; MIC (Shigella flexneri [4]): 1000 µg/mL; MIC (Klebsiella aerogenes [6]): 250 µg/mL; inhibition zone (IZ) (Proteus vulgaris [8]): 8 mm; MIC (Klebsiella pneumoniae [9]): 500 µg/mL; inhibition zone (IZ) (Shigella flexneri [10]): 9 mm; MIC (Staphylococcus aureus [13]): 125 µg/mL; MIC (Proteus vulgaris [14]): 1000 µg/mL; MIC (Salmonella typhimurium [15]): 250 µg/mL; MIC [18]: 250 µg/mL |
| COc1ccc([C@H]2[C@@H]3CCC=C3C(C#N)=C(N)C23C(=O)c2ccccc2C3=O)cc1 (relative stereo) | – | – | 10 mm | 8 mm | 11 mm | – | – | – | inactive | inactive | inactive | inactive | inactive | inactive | inactive | – | inhibition (Staphylococcus aureus [17]): inactive |
| Cc1ccc([C@H]2[C@@H]3CCCC=C3C(C#N)=C(N)C23C(=O)CCCC3=O)cc1 (relative stereo) | – | – | – | – | 10 mm | – | – | – | inactive | inactive | inactive | – | inactive | inactive | inactive | inactive | inhibition (Staphylococcus aureus [5]): inactive; inhibition zone (IZ) (Proteus vulgaris [8]): 9 mm; inhibition (Staphylococcus aureus [17]): inactive |
| COc1ccc([C@H]2[C@@H]3CCCC=C3C(C#N)=C(N)C23C(=O)c2ccccc2C3=O)cc1 (relative stereo) | 12 mm | – | – | 11 mm | 10 mm | – | 10 mm | 11 mm | – | – | inactive | inactive | inactive | inactive | – | – | inhibition (Staphylococcus aureus [5]): inactive; inhibition zone (IZ) (Malassezia pachydermatis): 10 mm |
| N#CC1=C(N)C2(C(=O)c3ccccc3C2=O)[C@@H](c2ccc(Br)cc2)[C@@H]2CCCC=C12 (relative stereo) | – | 10 mm | 13 mm | – | 10 mm | 12 mm | – | 14 mm | inactive | inactive | – | inactive | inactive | – | inactive | inactive | – |
| N#CC1=C(N)C2(C(=O)c3ccccc3C2=O)[C@@H](c2ccc(Cl)cc2)[C@@H]2CCCC=C12 (relative stereo) | 8 mm | – | 13 mm | – | – | 10 mm | 13 mm | 9 mm | inactive | – | inactive | inactive | – | – | – | inactive | inhibition zone (IZ) (Shigella flexneri [10]): 8 mm; inhibition (Klebsiella pneumoniae [11]): inactive |
| CC(=O)N1CCN(c2ccc(OCC3COC(Cn4ccnc4)(c4ccc(Cl)cc4Cl)O3)cc2)CC1 (racemic) [KETOCONAZOLE] | – | 28 mm | – | – | – | – | – | – | – | – | – | – | – | – | – | – | inhibition zone (IZ) (Malassezia pachydermatis): 26 mm |
